What was measured:
MIA PaCa-2 = test: Growth inhibition of human MIAPaCa2 cells after 48 hrs by SRB assay; assay type: functional; conditions: MIA PaCa-2, 48 h
In short: (§1)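 Cells grown in RPMI 1640 with 5% heat-inactivated FCS, 2 mM L-glutamine and antibiotics, 37 °C, 5% CO2. Seeded at 3500–30000 cells/well and left 24 h before dosing. DMSO solutions added at 10-fold dilutions from 100 to 0.01 μM for 48 h. Cells TCA-fixed and SRB-stained, absorbance read at 540 nm; GI50 derived against the time-zero plate.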

HCT-116 = test: Growth inhibition of human HCT116 cells after 48 hrs by SRB assay; assay type: functional; conditions: HCT-116, 48 h; for CC50: read-out: LC50 (the source's name); in short: as §1
[1] = (§2) Growth inhibition of human HUVEC cells after 48 hrs by SRB assay; assay type: cell-based; conditions: HUVEC cells; in short: as §1
MCF7 = test: Growth inhibition of human MCF7 cells after 48 hrs by SRB assay; assay type: functional; conditions: MCF7, 48 h; for CC50: read-out: LC50 (the source's name); in short: as §1
DU-145 = test: Growth inhibition of human DU145 cells after 48 hrs by SRB assay; assay type: functional; conditions: DU-145, 48 h; for CC50: read-out: LC50 (the source's name); in short: as §1
PC-3 = test: Growth inhibition of human PC3 cells after 48 hrs by SRB assay; assay type: functional; conditions: PC-3, 48 h; for CC50: read-out: LC50 (the source's name); in short: as §1
U-251 = test: Growth inhibition of human U251 cells after 48 hrs by SRB assay; assay type: functional; conditions: U-251, 48 h; for CC50: read-out: LC50 (the source's name); in short: as §1
SK-HEP1 = test: Growth inhibition of human SKHEP1 cells after 48 hrs by SRB assay; assay type: functional; conditions: SK-HEP1, 48 h; for CC50: read-out: LC50 (the source's name); in short: as §1
BXPC-3 [2] = test: Antitumor activity against human BxPC3 cells xenografted in SCID mouse assessed as tumor growth inhibition at 17 mg/kg, ip administered twice a week for three cycles measured after 3 cycles relative to control; assay type: functional; conditions: BXPC-3, ip, route intraperitoneal, read-out: TGI
In short: (§3)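 SCID mice bearing BxPC3 pancreatic xenografts, 10 mice per group (20 tumors). Drug dissolved in water for injection, given ip twice a week for three cycles. Controls were untreated and 5% Tween 80 vehicle. Tumor volume measured by caliper twice weekly; reduction reported on termination day. Two-tailed Student's t test.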

NHDF = test: (§4) Growth inhibition of human NHDF cells after 48 hrs by SRB assay; assay type: cell-based; conditions: nhdf, 48 h; in short: as §1
[3] = as §4; assay type: cell-based; conditions: NHDF cells; in short: as §1
HCT-15 = test: Growth inhibition of human HCT15 cells after 48 hrs by SRB assay; assay type: functional; conditions: HCT-15, 48 h; for CC50: read-out: LC50 (the source's name); in short: as §1
OVCAR-5 = test: Growth inhibition of human OVCAR5 cells after 48 hrs by SRB assay; assay type: functional; conditions: OVCAR-5, 48 h; in short: as §1
BXPC-3 [4] = test: Growth inhibition of human BxPC3 cells after 48 hrs by SRB assay; assay type: functional; conditions: BXPC-3, 48 h; in short: as §1
IGROV-1 = test: Growth inhibition of human IGROV1 cells after 48 hrs by SRB assay; assay type: functional; conditions: IGROV-1, 48 h; for CC50: read-out: LC50 (the source's name); in short: as §1
HL-60(TB) = test: Growth inhibition of human HL-60(TB) cells after 48 hrs by SRB assay; assay type: functional; conditions: HL-60, 48 h; for CC50: read-out: LC50 (the source's name)
In short: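 Cells kept in RPMI 1640 with 5% FCS at 37 °C, 5% CO2, and seeded 24 h before dosing. Compound given from DMSO at 10-fold dilutions, 100 to 0.01 μM, for 48 h. Cells fixed with TCA, stained with SRB, absorbance read at 540 nm. GI50 taken from a time-zero plate.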

[5] = Growth inhibition of human MSC cells after 48 hrs by SRB assay; assay type: cell-based; in short: as §1
BXPC-3 [6] = test: Antitumor activity against human BxPC3 cells xenografted in SCID mouse assessed as tumor growth inhibition at 35 mg/kg, ip administered twice a week for three cycles measured after 3 cycles relative to control; assay type: functional; conditions: BXPC-3, ip, route intraperitoneal, read-out: TGI; in short: as §3
BXPC-3 [7] = test: Antitumor activity against human BxPC3 cells xenografted in SCID mouse assessed as tumor growth inhibition at 10 mg/kg, ip administered 5 times a week for one cycle relative to control; assay type: functional; conditions: BXPC-3, ip, route intraperitoneal, read-out: TGI
[8] = target: Sigma non-opioid intracellular receptor 1 (Homo sapiens, UniProt Q99720); test: Displacement of [3H]-(+)-pentazocine from sigma 1 receptor in human Jurkat cell membrane; assay type: cell membranes
Sigma non-opioid intracellular receptor 1, sequence (Q99720 whole entry): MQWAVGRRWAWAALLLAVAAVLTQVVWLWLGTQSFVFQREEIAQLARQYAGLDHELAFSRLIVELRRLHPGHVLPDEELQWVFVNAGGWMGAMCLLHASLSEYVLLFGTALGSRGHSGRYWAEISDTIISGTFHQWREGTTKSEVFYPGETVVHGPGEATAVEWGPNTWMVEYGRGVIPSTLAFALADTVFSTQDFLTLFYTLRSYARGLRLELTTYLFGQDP
In short: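 Jurkat cell membranes incubated with 8 nM [3H](+)-pentazocine and a range of test concentrations for 2 h at 22 °C in Tris-HCl buffer, pH 7.4. Nonspecific binding defined with 10 μM haloperidol. Run in triplicate.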

[9] = Displacement of [3H]1,3-di-otolylguanidine from sigma 2 receptor in rat cerebral cortex membranes; assay type: cell membranes, Membrane
In short: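 Rat cerebral cortex membranes incubated with 5 nM [3H]DTG plus 300 nM (+)-pentazocine to mask σ1 sites, together with a range of test concentrations, 2 h at 22 °C in Tris-HCl, pH 7.4. Nonspecific binding defined with 10 μM haloperidol.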

[10] = Displacement of [3H]batrachotoxin benzoate from Na+ channel after 60 mins by liquid scintillation counting
In short: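 Na+ channel site 2 binding: vesicle preparation (150−500 μg protein) incubated 60 min with 20−25 nM [3H]BTX-B and 50 μg Leiurius quinquestriatus venom. Buffer was 130 mM choline chloride, 50 mM HEPES/Tris pH 7.4, glucose, MgSO4, KCl, BSA. Filtered on GF/C with cold washes; scintillation counting. Nonspecific binding defined with 250 μM veratridine.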

HUVEC = test: as §2; assay type: cell-based; conditions: huvec, 48 h; in short: as §1
[11] = read-out: LC50 (the source's name)

`O=c1[nH]cc(F)c(=O)[nH]1` [FLUOROURACIL] gave a GI50 (MIA PaCa-2) of 30.6 µM, a TGI (MIA PaCa-2) of 100 µM and a CC50 (MIA PaCa-2; [11]) of 0.1 µM. The GI50 (HCT-116) was 8.8 µM, the TGI (HCT-116) was 100 µM and the CC50 (HCT-116) was 0.1 µM. The GI50 at 48 h [1] was 3.6 µM, the GI50 (MCF7) was 14.5 µM and the TGI (MCF7) was 100 µM. It also gave a CC50 (MCF7) of 0.1 µM, a GI50 (DU-145) of 20 µM and a TGI (DU-145) of 100 µM. It also gave a CC50 (DU-145) of 0.1 µM, a GI50 (PC-3) of 10.5 µM and a TGI (PC-3) of 100 µM. The CC50 (PC-3) was 0.1 µM, the GI50 (U-251) was 69.6 µM and the TGI (U-251) was 100 µM. For the same molecule, the CC50 (U-251) was 0.1 µM, the GI50 (SK-HEP1) was 7.6 µM and the TGI (SK-HEP1) was 100 µM. For the same molecule, the CC50 (SK-HEP1) was 0.1 µM, the inhibition in vivo at 17 mg/kg (BXPC-3 [2]) was 23.7% and the TGI (NHDF) was 100 µM. For the same molecule, the GI50 at 48 h [3] was 62 µM, the GI50 (HCT-15) was 21.1 µM and the TGI (HCT-15) was 100 µM. The CC50 (HCT-15) was 0.1 µM, the GI50 (OVCAR-5) was 26.4 µM and the TGI (OVCAR-5) was 100 µM. It also gave a CC50 (OVCAR-5; [11]) of 0.1 µM, a GI50 (BXPC-3 [4]) of 2.9 µM and a TGI (BXPC-3 [4]) of 8.4 µM. It also gave a GI50 (IGROV-1) of 8.12 µM, a TGI (IGROV-1) of 100 µM and a CC50 (IGROV-1) of 0.1 µM. For the same molecule, the GI50 (HL-60(TB)) was 0.1 µM, the TGI (HL-60(TB)) was 0.1 µM and the CC50 (HL-60(TB)) was 0.1 µM. It also gave a TGI [5] of 1 µM and an inhibition in vivo at 35 mg/kg (BXPC-3 [6]) of 36.7%.

Work on `Nc1ccn([C@@H]2O[C@H](CO)[C@@H](O)[C@@H]2O)c(=O)n1` [CYTARABINE] yielded an inhibition in vivo at 10 mg/kg (BXPC-3 [7]) of 23.8%.

`c1ccc(C(c2ccc(CCCN3CCCCC3)cc2)C23CC4CC(CC(C4)C2)C3)cc1` (stereo unspecified) gave a GI50 (HCT-116) of 3.37 µM, a TGI (HCT-116) of 5.99 µM and a CC50 (HCT-116) of 0.00861 µM. The IC50 [8] was 0.0123 µM, the IC50 [9] was 0.013 µM and the IC50 [10] was greater than 0.1 µM. It also gave an LC50 (HUVEC) of 9.18 µM, a TGI (HUVEC) of 6.23 µM and a GI50 at 48 h [1] of 3.27 µM. For the same molecule, the GI50 (MCF7) was 2.41 µM, the TGI (MCF7) was 6.07 µM and the CC50 (MCF7) was 0.00963 µM. It also gave a GI50 (DU-145) of 5.18 µM, a TGI (DU-145) of 8.17 µM and a CC50 (DU-145) of 0.0112 µM. It also gave a GI50 (PC-3) of 3.92 µM, a TGI (PC-3) of 7.32 µM and a CC50 (PC-3) of 0.0107 µM. For the same molecule, the GI50 (U-251) was 4.61 µM, the TGI (U-251) was 7.19 µM and the CC50 (U-251) was 0.00977 µM. It also gave a GI50 (SK-HEP1) of 3.25 µM, a TGI (SK-HEP1) of 5.97 µM and a CC50 (SK-HEP1) of 0.00868 µM. For the same molecule, the LC50 (NHDF) was 9.47 µM, the TGI (NHDF) was 6.15 µM and the GI50 at 48 h [3] was 2.83 µM. For the same molecule, the GI50 (HCT-15) was 3.89 µM, the TGI (HCT-15) was 6.78 µM and the CC50 (HCT-15) was 0.00968 µM. It also gave a GI50 (BXPC-3 [4]) of 3.78 µM, an LC50 (BXPC-3 [4]) of 0.00917 µM and a TGI (BXPC-3 [4]) of 6.47 µM. The TGI [5] was 1.93 µM.

`c1ccc(C(c2ccc(CCCN3CCNCC3)cc2)C23CC4CC(CC(C4)C2)C3)cc1` (stereo unspecified) showed a GI50 (HCT-116) of 2.96 µM, a TGI (HCT-116) of 5.85 µM and a CC50 (HCT-116) of 0.00874 µM. It also gave an IC50 [8] of 0.042 µM, an IC50 [9] of 0.461 µM and an IC50 [10] greater than 1 µM. The LC50 (HUVEC) was 100 µM, the TGI (HUVEC) was 7.17 µM and the GI50 at 48 h [1] was 3.97 µM. It also gave a GI50 (MCF7) of 3.1 µM, a TGI (MCF7) of 5.97 µM and a CC50 (MCF7) of 0.00884 µM. It also gave a GI50 (DU-145) of 2.83 µM, a TGI (DU-145) of 5.65 µM and a CC50 (DU-145) of 0.00846 µM. It also gave a GI50 (PC-3) of 3.06 µM, a TGI (PC-3) of 5.71 µM and a CC50 (PC-3) of 0.00837 µM. The GI50 (U-251) was 3.3 µM, the TGI (U-251) was 5.87 µM and the CC50 (U-251) was 0.00844 µM. It also gave a GI50 (SK-HEP1) of 3.67 µM, a TGI (SK-HEP1) of 6.19 µM and a CC50 (SK-HEP1) of 0.0087 µM. For the same molecule, the LC50 (NHDF) was 9.58 µM, the TGI (NHDF) was 6.82 µM and the GI50 at 48 h [3] was 4.07 µM. For the same molecule, the GI50 (HCT-15) was 3.15 µM, the TGI (HCT-15) was 6.13 µM and the CC50 (HCT-15) was 0.00911 µM. It also gave a GI50 (BXPC-3 [4]) of 3.38 µM, an LC50 (BXPC-3 [4]) of 0.00944 µM and a TGI (BXPC-3 [4]) of 6.41 µM. The GI50 (IGROV-1) was 3.29 µM, the TGI (IGROV-1) was 6.34 µM and the CC50 (IGROV-1) was 0.00939 µM. It also gave a GI50 (HL-60(TB)) of 0.00301 µM, a TGI (HL-60(TB)) of 0.00822 µM and a CC50 (HL-60(TB)) of 0.1 µM. For the same molecule, the TGI [5] was 7.28 µM.
